Assay results published in publication PMC7392372 (Bioorganic & medicinal chemistry letters, 2018).

Tests used:
BRD4 (BD1,2) = BRD4 (BD1,2) (Homo sapiens, UniProt O60885); assay: BROMOScan competitive binding affinity, BRD4; details: for fold improvement in Kd values: relative to smaller 2-substitutions (13, 14); for fold decrease of potency in binding affinity (Kd): relative to 17
[1] = Pharmacokinetics in CD-1 mice; type: in vivo; details: po 10 mg/kg, n=3
In short: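 CD-1 mice received a single 10 mg/kg oral dose, n = 3. AUC0−∞ (h·ng/mL) was reported together with t1/2, Cmax, Vss, CLp and F%. For oral bioavailability, an intravenous arm dosed at 2 mg/kg was also run.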

fold improvement in Kd values (BRD4 (BD1,2)) | fold decrease of potency in binding affinity (Kd) (BRD4 (BD1,2)) | Compound | further results
~ 20 fold |  | Cc1noc(C)c1-c1ccc2nc(N(C)CCN(C)C)nc(NCc3cccc(Cl)c3)c2c1 [compound 15] | 
~ 20 fold |  | Cc1noc(C)c1-c1ccc2nc(N3CCN(C)CC3)nc(NCc3cccc(Cl)c3)c2c1 [compound 16] | 
 | ~ 12 fold | Cc1noc(C)c1-c1ccc2c(NCc3cccc(Cl)c3)nc(N3CCN(CCN(C)C)CC3)nc2c1 [compound 40] | 
 |  | CN(C)CCN1CCN(c2nc(NCc3cccc(Cl)c3)c3cc(-c4ccc(=O)n(C)c4)ccc3n2)CC1 [compound 48] | AUC0−∞ [1]: no exposure
 | ~ 9 fold | Cc1noc(C)c1-c1ccc2nc(N3CCN(CCN(C)C)CC3)nc(NCc3ccc(Cl)cc3)c2c1 [compound 51] | 
 | 2–3 fold | Cc1noc(C)c1-c1ccc2nc(N3CCN(CCN(C)C)CC3)nc(N(C)Cc3cccc(Cl)c3)c2c1 [compound 57] | 
